Experimental data published in the EternaBench riboswitch data.

System: MS2 coat protein
Assay: apparent Kd, MS2 coat protein; higher = weaker binding; RNA-MaP array; FMN 200 µM where present
Summary of the method: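 Stalled E. coli RNA polymerase transcribed each design on Illumina sequencing-chip clusters. The clusters were titrated with SNAP-549-labelled MS2 coat protein, starting at 0.7 or 1.5 nM and doubling up to 3 µM, first without ligand and then with constant ligand, in 100 mM Tris-HCl pH 7.5, 80 mM KCl, 4 mM MgCl2, BSA, DTT, yeast tRNA and Tween-20. Green signal was normalised to red-channel RNA signal and to the control-cluster median Fmax. The apparent Kd is the median of filtered binding-curve fits made for each cluster.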

[1] = designed as: ON switch for flavin mononucleotide, no ligand
[2] = ligand present: flavin mononucleotide, designed as: ON switch for flavin mononucleotide
[3] = designed as: OFF switch for flavin mononucleotide, no ligand
[4] = ligand present: flavin mononucleotide, designed as: OFF switch for flavin mononucleotide

Sequence | apparent Kd [1] | apparent Kd [2] | apparent Kd [3] | apparent Kd [4]
GCCAUCACAUGAGGAUAUGCUCCCGUUUCGGGAGCAGAAGGCAUGUCAUAAGACAUGAGGAUCACCCAUGUAUUUAAGAUGGCA | 227 nM | 9.52 nM | – | –
CGUAUGUCAGGAUAUGCGUAUGCCGCCCAGGACAGGCGGCAGCAGAAGGGACAUGAGGAUCACCCAUGUUCGGG | – | – | 68.3 nM | 59.5 nM
ACUGCAUAGGCAGGAUAUGCAAUAAUUCGAAUAAAAUAUAACGAAUUAACAUGAGGAUCACCCAUGUAGAAGGGCCUGUGCAGU | – | – | 6.46 nM | 5.46 nM
CGAUAGGACAGAGGAUAUACACAUGAGGAUCACCCAUGUGAUUACAACGCGAAAGCUCCAAACAUGUAGAAGGCUGUCCUAUCG | – | – | 18.1 nM | 21.1 nM
GUGUAGAUAGGAUAUGCUUAGAGCUUACGAAAGUAGGCUCUACAUGAGGAUCACCCAUGUAGAAGGGUCUACAC | – | – | 31.3 nM | 19.1 nM
UCUCGAUGUGUAGGAUAUCUGAUUACUAUGACAAGAGAAGGGCACAUGAGGAUCACCCAUGUGGAGGACCACUGGUUCAGAUUA | – | – | 31.2 nM | 49.3 nM
AAAAAGGGAGGAUAUACAUGAGGAUCACCCAUGUGAAAAAAAAAAAAAAAAAAAAAAAGUAGAAGGCCCAAAAA | – | – | 67.1 nM | 53.8 nM
UUAAGUUCAGGAUAUGAUGUUUUAAACAUGAGGAUCACCCAUGUAGAUCCUGAAUUAACAUCAGAAGGGAAUAUUU | – | – | 37.5 nM | 217 nM
ACUGUUUGAUUCCUCUUAUACAUGAGGAUCACCCAUGUUAUCGAGGAUAUGCAUUAGAGUGUUUAGCAGAAGGCGAUGUAAUUC | – | – | 5.89 nM | 12.9 nM
GUCGGAUGUAUAGGAUAUCGACUGGAAUACAGUCGAGAAGGAUACAUGAGGAUCACCCAUGUAAUAAUAAUAAUAAUAACCGAC | – | – | 12.5 nM | 24 nM
GCACUGGAUGUAGGAUAUCAGGACGAUAAGUCCUGAGAAGGACAUGAGGAUCACCCAUGUAAACUCAACCAGUGCUAUAAUAUA | – | – | 15.2 nM | 22.8 nM
ACGACGAAAGUCGAACGAUGUACGAGAAGGACAUGAGGAUCACCCAUGUUAUCUGUAAUAGACAUGUAGGAUAUCGUACAUCGA | – | – | 8.26 nM | 26.6 nM
GAAUUUUUACAGAAGGUGUUUUACAUGAGGAUCACCCAUGUUUUAUUGUUUAAAUUUGUUAUUUACAAGGAUAUGUUCUAUUCU | 26.7 nM | 19.7 nM | – | –
GGAUGACAAAGUCAUCCAAAUCGAACAUGAGGAUCACCCAUGUAGGAUAUCCUACUCAAAGAGUAGGAGAAGGACAUGUGCUUU | – | – | 53.1 nM | 178 nM
GCCAGUUAUGUAGGAUAUGCGCGGCGAGCCUGUGCAGAAGGACAUGAGGAUCACCCAUGUGUUGCGGUCUGAGUACUGAUCGCC | – | – | 32.9 nM | 208 nM
UUGCGGUAGGAGAAGGACAGAGGCGGAAACACAAACAUGAGGAUCACCCAUGUAGGAUAUCCUACCUAACGCGGAUCCCUCCAG | – | – | 11.1 nM | 34.6 nM
AUAUUGUGAGGAUAUGAACAUAGUAUCGAAAGAUACUAAGUUCAGAAGGCACAUGAGGAUCACCCAUGUUUCUC | – | – | 70.2 nM | 738 nM
AAUCCACAUGAGGAUCACCCAUGUCAGGAUAUCGCGCGCGCGGUUUCGGUCGCGCGCGCGAGAAGGGACGGCUG | – | – | 28.8 nM | 51.7 nM
AAACUGUGAGGAUAUGGUGAGUAGUGCCUGAGCGCUGCUCACCAGAAGGCACAUGAGGAUCACCCAUGUAUAAC | – | – | 24.8 nM | 62.1 nM
AAAACCUCAUGAGGAUAUCCAACAUGAGGAUCACCCAUGUUAGUCUCAGUACUAGAUACUUGAGAGGAGAAGGCAUGCCAGGGC | 97 nM | 31.6 nM | – | –
UGGUACUAGGGAGGAUAUGGGAAGAUACAUGAGGAUCACCCAUGUUUAAGAAUGUCGAGAGGCAACUAGAAGGCCCUAGUACCU | 504 nM | 19.4 nM | – | –
CGCACUAUACAUGAGGAUCACCCAUGUUAAUAUGAGAUAGUCAGAAGGCAUUGUUUGAGAAAUUAUGAGGAUAUGAAUAGUGCG | 100 nM | 23.7 nM | – | –
ACAUACAUUCGAGGAUAUCGGUGAACAUAUUAACGAGAAGGCGAUAUAAUUUUUAAUCUUAUAAACAUGAGGAUCACCCAUGUA | 21.9 nM | 20.2 nM | – | –
UGAUAGGACAGAGGAUAUACGUGCUAGAGAUACUAGCAAAGUUUCCUGACAUGAGGAUCACCCAUGUAGAAGGCUGUCCUAUCU | – | – | 6.56 nM | 20.9 nM

Sequence | apparent Kd [1] | apparent Kd [2] | apparent Kd [3] | apparent Kd [4]
AAAACAUGAGGAUCACCCAUGUAAAGAACGGUUAAUAGAUGUGAGGAUAUACUAGAAUUUAGGUAGUAGAAGGCACUGGGUACA | 21.7 nM | 23.4 nM | – | –
CUCGAGUGAGGAUAUUGAAUCGGCGGCUGACCGCACGAGCUCGAGAAGGCACAUGAGGAUCACCCAUGUGGGUC | – | – | 15.2 nM | 27.3 nM
AUUAUGUUAGGAUAUGCUUAUGGUGGAUAGUCGGAUAUGAUGCAGAAGGGACAUGAGGAUCACCCAUGUACUGA | – | – | 22.4 nM | 22.1 nM
CUUGAUCUUGUCAGGAUAUACCUGCCUAGUUGGAGGUAGAAGGGACAUGAGGAUCACCCAUGUAGCCAACCGAC | – | – | 16.9 nM | 19.2 nM
UUUUAACAUGAGGAUCACCCAUGUGAGGAUAUCGAAAUUUAUAUUUAUAUUUAUAUAUCGAGAAGGCACAUUUU | – | – | 128 nM | 127 nM
UACAGACAUGAGGAUCACCCAUGUGAGGAUAUUUCUGCUGGGAUCAGCCCAAUAUGCGAGAGAAGGCACUAGGG | – | – | 133 nM | 184 nM
AUAAAGCGAGGAUAUACAUGAGGAUCACCCAUGUGGCAGCCAGGUAGGAGUGACGUCGGUAGAAGGCGCACCCU | – | – | 31.9 nM | 35.6 nM
AGUUGUAAUACAGGAUAUAUAUUAUUUUUAUUUAUAGAAGGGUAAUCACAUGAGGAUCACCCAUGUAUAUACGAGGAAGAAGAG | 291 nM | 329 nM | – | –
GUGCCGAACCUAGGAUAUCUUAUCGGGUUCCGCCGUGGCUUAGCGACAUGAGGAUCACCCAUGUAAGAGAAGGAGGUGGCGGAG | – | – | 128 nM | 135 nM
ACAUGAGGAUCACCCAUGUUGAAUUAGGAUAUUUGACUGCGCAUGAGGUUCUCCCAUGUUCAACCGGAGAAGGGAUUAAUAAUU | 273 nM | 150 nM | – | –
CGCUACAGCCAGAAGGACAUGAGGAUCACCCAUGUAGGAUAUGGGAGACGCGGUCCAGUGUAGAGAAACUACGCUACUGUAGCG | 87.3 nM | 73.4 nM | – | –
GGUACCAUCACAGGAUAUGCUUUCCUUUGGGAAGCAGAAGGGUGUAACAUGAGGAUCACCCAUGUGGUGCCAGGGCGUGAGCCC | 470 nM | 42.6 nM | – | –
CAUAAGAUAGGAUAUACAGGCCCGUCUUCAUAUUGAUCCCGACAUGAGGAUCACCCAUGUAGAAGGAUCAUAUG | – | – | 13.5 nM | 13.4 nM
UCGUAUAUACAAGGAUAUCAAUUAUUGCUAAAUACAACAUGAGGAUCACCCAUGUAACUAUGGAGUGAGAAGGUGUAAUGACUU | 740 nM | 603 nM | – | –
UCCACUGCUGAGAAGGGAUACGGCUGGGUCGCAUCAGGAUAUCGAUACAGUGCAGCAUGAGGACAUGAGGAUCACCCAUGUGUG | 81 nM | 27 nM | – | –
UAAAAGACUAGCGAUCUAAAGAUCACAUGAGGAUCACCCAUGUAGGAUAUGAGCAGAAAAUCUGCUCAGAAGGACAUGCUAGUC | – | – | 5.88 nM | 9.18 nM
AGAUGACAAAGUCAUCUCGCUUUGACAUGAGGAUCACCCAUGUAGGAUAUAUUACUCAAAGAGUAAUAGAAGGACAUGUGUCUG | – | – | 49 nM | 155 nM
CAUAUACAGGGAGGAUAUAACAUGAGGAUCACCCAUGUGCAAUGCUCAAUGUUAGAAGGCCCAAUAGAAUCGCAAAAGGCAUCC | – | – | 89.8 nM | 272 nM
CUGUAAGAUGUAGGAUAUACAAUAAUAUUGUUAGUAGAAGGACAUGAGGAUCACCCAUGUAUAUAAAUUUUAAAUACUUUUGUG | – | – | 40.8 nM | 31.5 nM
GCUUGUGAAGGAUAUACUGGAGGAGUGCGAUAGAAGCACGAACAUGAGGAUCACCCAUGUAGAAGGUCAGGCGU | – | – | 24.4 nM | 29.1 nM
AGUGUCAUCGAGAAGGCCUCAUGACAUGAGGAUCACCCAUGUUAGCAUGGGAGGAUAUCGAUGAUACAGCUACGUUUCGUAGCA | 170 nM | 51.4 nM | – | –
GCAUGCGAUAAUAUGUCUGAGGGCAGAAGGCACAUGAGGAUCACCCAUGUAACGAUCUCUUCAAGUGAGGAUAUGUGCUCAUUG | – | – | 34 nM | 85.2 nM
ACUGUUUGAUUCCUCUUAUACAUGAGGAUCACCCAUGUUAUCGAGGAUAUGCAUUAGAGUGUUUAGCAGAAGGCGAUGUAAUUG | – | – | 6.84 nM | 19.9 nM
AAUGUACGAGGAUAUACAUAGAUACAGAUACAUGUAGACGUACAUGAGGAUCACCCAUGUAGAAGGCGUACAUA | – | – | 178 nM | 73.8 nM
